# A selection: hits, their analogues and other compounds. The true share with any hit is near 3.7%.
# core dimer inh = blocks dimerization of HCV core protein. TR-FRET GST/Flag-core106 dimerization, 1536-well. inhibition, % at 5 µM. 300,000 tested, 0.33% active. AID 1899;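 active means inhibition above the mean of all tested compounds plus 3 SD, set per screening campaign, cut at about 45% in these data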
#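 Material: Tagged HCV core106 pair (GST and Flag) | Amount: GST-core106 13.5 nM, Flag-core106 17 nM | Medium: KF-containing HEPES buffer, pH 7.45, DTT, CHAPS, BSA | Reagent: Eu donor and XL665 acceptor anti-tag antibodies | Schedule: 4 h at 22.5 °C | Technique: Time-resolved FRET, ex 340 nm, em 617 and 671 nm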
# TAAR1 antag = human TAAR1 antagonism; Q96RJ0; CHO RD-HGA16 TAAR1, Fluo-8 calcium fluorescence, antagonist; inhibition, % at 3 µM; 360,000 tested, 1.5% active; AID 624466;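 active means inhibition above a per-plate cutoff, the mean inhibition of test compounds on that plate plus 3 SD, cut at about 49% in these data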;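 further: 0% = DMSO plus EC80 beta-PEA response and 100% = DMSO alone without agonist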
# Target sequence (Q96RJ0 whole entry, looked up): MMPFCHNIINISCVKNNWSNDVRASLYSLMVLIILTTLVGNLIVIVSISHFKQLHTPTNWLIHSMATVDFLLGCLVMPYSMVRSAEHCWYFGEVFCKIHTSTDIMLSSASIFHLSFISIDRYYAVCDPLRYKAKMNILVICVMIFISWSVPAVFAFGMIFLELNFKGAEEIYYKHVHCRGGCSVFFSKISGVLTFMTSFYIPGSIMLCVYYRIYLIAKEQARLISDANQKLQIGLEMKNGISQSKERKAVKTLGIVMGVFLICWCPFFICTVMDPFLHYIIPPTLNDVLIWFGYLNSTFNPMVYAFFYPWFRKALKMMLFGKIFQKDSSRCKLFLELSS
#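 Material: CHO RD-HGA16 cells bearing hTAAR1; compound dosing: one-point dosing, 3 µM nominal final; schedule: dye loading 75 min at 37 °C, then 30 min room temperature; measured by: calcium fluorescence with Fluo-8; control set: vehicle and agonist controls; replication: n of 1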
# HCV NS3 hel inh = blocks Hepatitis C virus NS3 helicase unwinding | 290,000 tested, 0.56% active | NS3 helicase DNA unwinding, Cy5 molecular beacon fluorescence | inhibition, % at 10.9 µM;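 active means inhibition above the mean of all tested compounds plus 3 SD, set per campaign, cut at about 35% in these data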;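 further: 0% = DMSO wells and 100% = thioflavine S control wells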
#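 test system = hepatitis C virus NS3 helicase domain fragment enzyme | reagent = annealed dual-labelled DNA beacon duplex, ATP-started | times = 1 h at 25 °C | detection = Cy5 fluorescence, 0 and 60 min reads | read-out basis = percent inhibition from t60/t0 fluorescence ratio | control set = DMSO and thioflavine S | replication = one well per compound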
# rCAG binder = molecules binding r(CAG) RNA repeats; inhibition, % at 3 µM; 370,000 tested, 1.3% active; r(CAG) RNA repeat, TO-PRO-1 dye displacement fluorescence;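 active means inhibition above the plate cutoff, the mean of all test compounds on that plate plus 3 SD, cut at about 35% in these data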;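 further: 0% = DMSO alone and 100% = 100 µM mitoxantrone as full dye displacement; higher means more dye released from RNA so lower well fluorescence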
# TAAR1 agonist = human TAAR1 agonism. Q96RJ0. 360,000 tested, 0.99% active. activation, % at 3 µM. CHO RD-HGA16 TAAR1, Fluo-8 calcium fluorescence; vehicle wells 0%, saturating PEA agonist 100%;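 active means activation above the mean activation of all test compounds in the run plus 3 SD, cut at about 38% in these data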
#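 Signal – calcium-sensitive Fluo-8 signal, excitation 470-495, emission 515-575 nm · System – RD-HGA16 (CHO) cells co-expressing Gα16 and hTAAR1 · Incubation – 17-24 h seeding, 75 min 37 °C dye, 30 min RT · Compound dosing – 3 µM single concentration · Repeats – no replicates (n 1)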
# The depositor's hits bear a star; . = not tested or not shown; ! = not active in a repeat.
SMILES,core dimer inh,TAAR1 antag,HCV NS3 hel inh,rCAG binder,TAAR1 agonist
CC(C)CCNc1nc(N)c([N+](=O)[O-])c(NCC2CCCO2)n1 (stereo not drawn),5,-8,-40,-11,39*
Nc1[nH]c(C(=O)c2ccccc2)c(-c2cccc(C(F)(F)F)c2)c1C(=O)NCCc1c[nH]c2ccccc12,.,-13,.,4,8
COc1ccc(OC)c(S(=O)(=O)N(C)CC(=O)N2CCc3ccccc3C2)c1,4,13,-7,-1,45*
COc1ccc(-c2cc(C(=O)N(C)CCc3ccc(OC)c(OC)c3)c3ccccc3n2)cc1,.,49*,-17,-7,12
Nn1c(SCC(=O)Nc2ccccc2-c2ccccc2)nnc1-c1cc(-c2ccccc2)n[nH]1,.,.,.,7,.
O=C(COC(=O)c1ccccc1NS(=O)(=O)c1cc([N+](=O)[O-])ccc1Cl)c1ccccc1,-3,.,-4,.,.
CCCCc1c(-c2ccc(OC)cc2)ncn1CCc1ccccc1OC,.,50*,.,0,24
CCOc1ccc(C(C)NC(=S)NCc2ccc(Cl)cc2)cc1 (stereo not drawn),0,21,3,-3,45*
CC(C)CN1Cc2ccccc2Oc2cc(Br)ccc2S1(=O)=O,.,-18,.,3,32
CCCCC(=O)NNC(=S)NC(=O)c1cccc([N+](=O)[O-])c1,7,-8,3,0,11
Cc1cccc(-c2nc(=S)c3c(n2Cc2ccco2)CCCC3)c1,64*,-11,1,4,5
COc1ccccc1NC(=O)Nc1nc(CC(=O)Nc2ccc(OC)c(OC)c2)cs1,0,49*,.,12,13
COc1ccc(C(C(=O)N(C)C2CCCC2)N(Cc2ccc(F)cc2)C(=O)c2csc(-c3ccccc3)n2)cc1OC (stereo not drawn),.,.,.,7,.
O=C(N/N=C/c1cccc(OC(=O)c2cccc(Br)c2)c1)c1cccnc1,.,58*,-12,3,18
O=C(CSc1ccc(-c2nc3ccccc3[nH]2)cn1)Nc1ccc(S(=O)(=O)N2CCCC2)cc1,7,51*,-16,16,8
CCc1nnc2n1N=C(c1ccc(-c3cc(Cl)ccc3Cl)o1)CS2,61*,-25,9,10,0
O=C(COC(=O)/C=C/c1ccco1)NCCc1ccccc1,2,47,-2,-2,39*
O=C(Nc1ccc(Nc2ccncc2)cc1)c1ccc(Nc2ccnc3ccc([N+](=O)[O-])cc23)cc1[N+](=O)[O-],62*,-12,-30,6,1
CCCNC(=O)COC(=O)c1ccccc1OCC(=O)Nc1ccc(Br)cc1,14,-13,-2,-4,1
C=CCc1cccc2cc(C(=O)Nc3ccccc3C(=O)O)c(=O)oc12,.,-29,28,38*,-1
CCOc1ccc(-n2c(SCC(=O)Nc3cccc4ccccc34)nnc2-c2ccccc2)cc1,.,.,.,4,.
O=C(CN1C(=O)C2(OCCCO2)c2ccccc21)NCc1ccc(F)cc1,.,.,.,1,.
Cc1ccc(C2C(C#N)=C(N)Oc3c2sc2ccccc32)o1 (stereo not drawn),80*,.,9,.,.
O=C(C1=C(O)C(=O)N(Cc2cccnc2)C1c1cccc(Oc2ccccc2)c1)c1ccco1 (stereo not drawn),.,-5,.,22,2
Cc1ccc(Cn2cc(CN3[C@@H](CC(C)C)COc4cc(Br)ccc4S3(=O)=O)nn2)cc1,.,.,.,5,.
SMILES,core dimer inh,TAAR1 antag,HCV NS3 hel inh,rCAG binder,TAAR1 agonist
C/C(=C/c1c[n+](Cc2ccc3c(c2)OCO3)c(N)[nH]1)Cn1[nH]c(=O)n(-c2ccccc2)c1=O,.,.,.,7,.
COc1ccc(/C=N/NC(=O)c2cccc([N+](=O)[O-])c2)cc1OC,1,13,2,-2,3
COc1ccc(NC(=O)c2ccc(CN3CCN(c4ccccc4)CC3)cc2)cc1,5,22,-10,2,40*
C=CCn1c(CSCc2ccc(C)cc2)nnc1SCC(=O)NCc1ccccc1,6,50*,4,-2,18
Cc1nnc(NC(=O)C2CCN(S(=O)(=O)c3cc([N+](=O)[O-])ccc3Cl)CC2)o1,.,-15,.,13,-3
COC[C@@H]1CCCN1c1cccc2c1S(=O)(=O)N(C1CC1)CCCO2,.,.,.,3,.
Cc1cccc(C(=O)c2c(N)sc3c2CCCC3)c1,49*,1,26,14,-3
COc1ccc([C@H]2CC(=O)C=C(c3cccc(OC)c3OC)C2)cc1OC,.,52*,.,-5,14
COC(=O)[C@]12C[C@H](CC(=O)NCCC(C)C)C(=O)N(Cc3ccco3)C1=C[C@H](C(C)(C)C)O[C@@H]2C,.,.,.,1,.
COC(=O)[C@]12C[C@H](CC(=O)NCC3CCCCC3)C(=O)N(CCc3ccc(OC)c(OC)c3)C1=C[C@H](COCc1ccccc1)O[C@@H]2C,.,.,.,4,.
Cc1ccc(-c2cc(C(=O)NN=Cc3ccc(-c4ccccc4)cc3)[nH]n2)cc1C,.,.,.,8,.
COC(=O)[C@]12C[C@H](CC(=O)N3CCCCC3)C(=O)N(Cc3cccc4ccccc34)C1=C[C@H](COCc1ccccc1)O[C@@H]2C,.,.,.,9,.
O=C(CSCc1ccc(Br)cc1)NCCc1ccccc1,11,-5,-5,-3,40*
Cc1c(C(=O)NCCC2=CCCCC2)oc2ccc(S(=O)(=O)N3CCC4(CC3)OCCO4)cc12,7,60*,-12,-2,21
COc1ccc(C(C(O)C(=O)c2c[nH]c3ccccc23)N2CCN(c3ccc(OC)cc3)CC2)cc1 (stereo not drawn),-1,9,-17,1,38*
COc1cccc(NC(=O)Nc2nnc(Cc3ccc(F)cc3)s2)c1,9,-12,-5,8,6
O=C(NCC(c1ccco1)N1CCCCC1)c1ccc(NS(=O)(=O)c2ccc(F)cc2)cc1 (stereo not drawn),6,-3,-33,2,2
CC(=O)c1cc(-c2cccc(C#N)c2)c(=O)n2c1CCC2,.,.,.,4,.
CCN(C[C@H]1[C@@H](c2ccc(C3=CCCC3)cc2)[C@H](CO)N1C(=O)c1cccnc1)S(=O)(=O)c1ccccc1[N+](=O)[O-],.,.,.,13,.
O=C(CSc1nnc(COc2ccccc2)n1-c1ccccc1)Nc1ccc2c(c1)OCO2,.,.,.,3,.
O=C(COCc1ccccc1)NC1CCCCN(Cc2cccc(Cl)c2)C1=O (stereo not drawn),.,.,.,-3,.
OCCNc1nc(Nc2ccc(Br)cc2)nc2ccccc12,-12,60*,-58,12,65*
O=C1N[C@@H](Cc2c[nH]c3ccccc23)COC(=O)[C@@H](Cc2ccc(F)cc2)C/C=C\C[C@H]1CC(=O)N(CCO)Cc1ccccc1,.,55*,.,2,10
COc1ccc(OC)c(-c2csc(NC(=O)CSc3ccc([N+](=O)[O-])cc3)n2)c1,41,49*,2,23,4
C/C=C/c1ccc(OCC(O)CNCC(c2ccc(OC)cc2)N(C)C)c(OC)c1 (stereo not drawn),-13,1,-49,-4,-2
CCOC(=O)CCc1ccc(NC(=O)/C=C/c2ccc([N+](=O)[O-])o2)cc1,.,32,.,6,9
O=C(COc1ccc([N+](=O)[O-])cc1)Nc1ccc(S(=O)(=O)N2CCOCC2)cc1,6,-7,-7,4,47*
COC(=O)c1cc2c(c3c4cc(C)ccc4n(S(=O)(=O)c4ccc(OC)cc4)c13)C(=O)N(C)C2,.,-13,.,13,-1

# High-throughput results from PubChem.
